Active and inactive are the calls of the source.
Assays:
HeLa = test: Antiproliferative activity against human HeLa cells after 72 hrs by celltiter-blue cell viability assay; type: functional, cell-based
How it was run: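 72 h proliferation assay in HeLa cervical cancer cells, giving IC50; means of two or more experiments.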

Histone deacetylase 1 = Histone deacetylase 1 (Homo sapiens, UniProt Q13547); test: Inhibition of C-terminal FLAG tagged HDAC1
Histone deacetylase 3 = Histone deacetylase 3 (Homo sapiens, UniProt O15379); test: Inhibition of C-terminal FLAG tagged HDAC3
Histone deacetylase 3, sequence (O15379 whole entry): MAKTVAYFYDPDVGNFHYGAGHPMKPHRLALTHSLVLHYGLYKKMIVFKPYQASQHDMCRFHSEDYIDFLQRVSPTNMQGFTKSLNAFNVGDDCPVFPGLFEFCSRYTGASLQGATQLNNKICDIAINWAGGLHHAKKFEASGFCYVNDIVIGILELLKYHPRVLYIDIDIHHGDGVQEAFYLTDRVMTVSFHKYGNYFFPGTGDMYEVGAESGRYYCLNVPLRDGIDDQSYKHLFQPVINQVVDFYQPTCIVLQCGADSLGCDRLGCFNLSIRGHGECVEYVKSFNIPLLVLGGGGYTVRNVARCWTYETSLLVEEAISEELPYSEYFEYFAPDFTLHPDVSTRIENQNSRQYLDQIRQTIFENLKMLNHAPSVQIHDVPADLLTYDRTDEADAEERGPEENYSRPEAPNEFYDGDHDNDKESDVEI

Mus musculus [1] = test: Toxicity in mouse assessed as body weight loss at 100 mg/kg, ip administered daily for 2 weeks; type: organism-based; set-up: dose 100 mg/kg, route intraperitoneal; conditions: in vivo, 336 h
How it was run: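 Preliminary MTD study in mice. Intraperitoneal dosing once daily for 2 weeks, tracking mortality and body weight loss. Tolerated dose defined as no mortality and body weight loss below 5%.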

HCT-116 [2] = test: Antiproliferative activity against human HCT116 cells after 72 hrs by celltiter-blue cell viability assay; type: functional, cell-based; conditions: HCT-116, 72 h
HCT-116 [3] = test: Antitumor activity against human HCT116 cells xenografted nude mouse assessed as tumor growth inhibition at 100 mg/kg, ip administered once daily for 18 days relative to control; type: functional; conditions: HCT-116, ip, 432 h, route intraperitoneal, read-out: TGI
How it was run: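 HCT116 human colon carcinoma xenografts in nude mice, 12 per group. Dosed intraperitoneally once daily for 18 days and compared with vehicle-treated animals. Tumor growth followed over time and reported as mean ± SEM.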

[4] = Toxicity in ip dosed mouse assessed as maximum tolerated dose administered daily for 2 weeks; type: organism-based; conditions: in vivo
How it was run: (§1)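 Preliminary tolerability study in mice, with intraperitoneal dosing once daily for 2 weeks. The maximum tolerated dose was defined as the dose giving no mortality and body weight loss below 5%.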

Mus musculus [5] = test: Increase in histone acetylation in human HCT116 cells xenografted nude mouse at 100 mg/kg, ip measured for 24 hrs; type: functional, organism-based; set-up: dose 100 mg/kg; conditions: HCT-116
How it was run: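 Target engagement in nude mice bearing HCT116 xenografts, 4 per group. Single ip dose of 100 mpk, with vehicle controls. Histone acetylation measured in tumor biopsies at time points after administration and reported as mean ± SEM.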

Histone deacetylase 2 = Histone deacetylase 2 (Homo sapiens, UniProt Q92769); test: Inhibition of C-terminal FLAG tagged HDAC2
Histone deacetylase 2, sequence (Q92769 whole entry): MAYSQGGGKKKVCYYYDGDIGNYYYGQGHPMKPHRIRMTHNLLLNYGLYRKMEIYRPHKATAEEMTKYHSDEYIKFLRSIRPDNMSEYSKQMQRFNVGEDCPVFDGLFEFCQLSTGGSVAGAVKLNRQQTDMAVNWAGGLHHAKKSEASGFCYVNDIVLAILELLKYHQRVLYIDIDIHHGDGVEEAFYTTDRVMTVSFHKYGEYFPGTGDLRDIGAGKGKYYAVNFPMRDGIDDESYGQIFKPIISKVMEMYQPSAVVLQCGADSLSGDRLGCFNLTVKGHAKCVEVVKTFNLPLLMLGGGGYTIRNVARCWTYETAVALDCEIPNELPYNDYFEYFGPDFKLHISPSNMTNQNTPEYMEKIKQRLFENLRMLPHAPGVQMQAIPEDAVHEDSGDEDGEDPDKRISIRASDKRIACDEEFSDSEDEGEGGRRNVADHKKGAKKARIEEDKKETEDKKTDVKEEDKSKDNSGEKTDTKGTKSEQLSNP

[6] = biological target: T1, Protein deacetylase HDAC6 (Homo sapiens, UniProt Q9UBN7); test: Inhibition of C-terminal FLAG tagged HDAC6
T1 sequence (Q9UBN7 whole entry): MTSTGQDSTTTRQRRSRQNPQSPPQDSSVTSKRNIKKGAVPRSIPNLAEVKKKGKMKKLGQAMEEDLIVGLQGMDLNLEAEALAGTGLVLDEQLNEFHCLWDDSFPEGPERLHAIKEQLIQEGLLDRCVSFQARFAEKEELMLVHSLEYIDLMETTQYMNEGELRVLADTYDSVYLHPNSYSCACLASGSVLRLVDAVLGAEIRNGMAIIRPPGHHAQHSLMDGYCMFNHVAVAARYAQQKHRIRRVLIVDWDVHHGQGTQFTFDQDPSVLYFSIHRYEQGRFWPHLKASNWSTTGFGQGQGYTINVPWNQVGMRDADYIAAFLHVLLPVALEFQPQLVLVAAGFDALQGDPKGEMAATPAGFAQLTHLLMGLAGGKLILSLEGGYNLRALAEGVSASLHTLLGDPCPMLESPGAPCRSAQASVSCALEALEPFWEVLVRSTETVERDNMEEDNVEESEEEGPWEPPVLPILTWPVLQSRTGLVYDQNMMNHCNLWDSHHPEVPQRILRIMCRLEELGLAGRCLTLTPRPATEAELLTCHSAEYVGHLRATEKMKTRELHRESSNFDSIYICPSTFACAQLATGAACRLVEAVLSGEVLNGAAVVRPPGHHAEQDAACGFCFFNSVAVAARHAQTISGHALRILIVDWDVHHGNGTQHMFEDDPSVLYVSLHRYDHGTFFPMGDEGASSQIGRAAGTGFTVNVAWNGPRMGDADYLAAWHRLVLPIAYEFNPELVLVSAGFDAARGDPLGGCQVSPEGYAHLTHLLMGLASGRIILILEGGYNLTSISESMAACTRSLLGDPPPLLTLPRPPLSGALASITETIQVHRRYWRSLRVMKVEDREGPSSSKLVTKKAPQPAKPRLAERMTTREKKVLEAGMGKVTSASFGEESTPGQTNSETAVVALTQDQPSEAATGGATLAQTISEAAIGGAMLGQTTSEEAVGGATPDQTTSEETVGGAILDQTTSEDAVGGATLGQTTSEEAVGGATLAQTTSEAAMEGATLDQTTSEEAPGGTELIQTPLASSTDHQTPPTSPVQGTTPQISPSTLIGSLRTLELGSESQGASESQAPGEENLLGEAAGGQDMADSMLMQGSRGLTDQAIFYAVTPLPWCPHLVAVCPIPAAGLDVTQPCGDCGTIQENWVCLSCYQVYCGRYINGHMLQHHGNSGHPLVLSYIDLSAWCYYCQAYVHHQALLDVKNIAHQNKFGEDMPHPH

A549 = test: Antiproliferative activity against human A549 cells after 72 hrs by celltiter-blue cell viability assay; type: functional, cell-based; conditions: A549, 72 h
Histone deacetylase 4 = Histone deacetylase 4 (Homo sapiens, UniProt P56524); test: Inhibition of His-tagged HDAC4 catalytic domain expressed in Escherichia coli
Histone deacetylase 4, sequence (P56524 whole entry, the tested form may be a part): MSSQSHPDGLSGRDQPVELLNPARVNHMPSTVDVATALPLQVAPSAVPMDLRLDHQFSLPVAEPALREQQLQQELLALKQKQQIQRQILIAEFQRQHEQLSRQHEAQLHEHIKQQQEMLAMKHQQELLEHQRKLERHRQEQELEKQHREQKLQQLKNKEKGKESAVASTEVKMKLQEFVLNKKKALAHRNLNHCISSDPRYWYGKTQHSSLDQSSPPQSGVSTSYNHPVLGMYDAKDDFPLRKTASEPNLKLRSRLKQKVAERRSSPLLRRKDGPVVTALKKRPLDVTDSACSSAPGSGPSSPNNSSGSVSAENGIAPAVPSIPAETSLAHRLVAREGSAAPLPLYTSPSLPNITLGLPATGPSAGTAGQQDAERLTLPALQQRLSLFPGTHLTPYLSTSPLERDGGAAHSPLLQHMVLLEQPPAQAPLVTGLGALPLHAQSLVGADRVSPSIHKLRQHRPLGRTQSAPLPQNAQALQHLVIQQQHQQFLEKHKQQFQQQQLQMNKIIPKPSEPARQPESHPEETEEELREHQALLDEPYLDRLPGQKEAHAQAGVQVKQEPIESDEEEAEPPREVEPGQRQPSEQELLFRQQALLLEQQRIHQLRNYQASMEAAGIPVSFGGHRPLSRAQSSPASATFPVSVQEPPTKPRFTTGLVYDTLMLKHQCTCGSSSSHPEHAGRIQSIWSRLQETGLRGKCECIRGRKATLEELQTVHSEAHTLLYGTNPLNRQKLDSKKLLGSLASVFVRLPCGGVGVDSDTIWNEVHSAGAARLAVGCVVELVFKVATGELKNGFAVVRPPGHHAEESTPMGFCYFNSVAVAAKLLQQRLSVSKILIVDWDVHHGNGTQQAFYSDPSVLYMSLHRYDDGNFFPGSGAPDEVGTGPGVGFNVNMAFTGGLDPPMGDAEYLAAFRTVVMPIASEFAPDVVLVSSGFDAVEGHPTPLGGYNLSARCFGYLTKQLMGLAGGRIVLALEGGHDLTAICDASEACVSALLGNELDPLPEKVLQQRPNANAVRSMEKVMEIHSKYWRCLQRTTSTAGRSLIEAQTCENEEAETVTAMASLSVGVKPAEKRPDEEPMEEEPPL

Histone deacetylase 8 = biological target: T2, Histone deacetylase 8 (Homo sapiens, UniProt Q9BY41); test: Inhibition of His-tagged HDAC8 catalytic domain expressed in Escherichia coli
T2 sequence (Q9BY41 whole entry): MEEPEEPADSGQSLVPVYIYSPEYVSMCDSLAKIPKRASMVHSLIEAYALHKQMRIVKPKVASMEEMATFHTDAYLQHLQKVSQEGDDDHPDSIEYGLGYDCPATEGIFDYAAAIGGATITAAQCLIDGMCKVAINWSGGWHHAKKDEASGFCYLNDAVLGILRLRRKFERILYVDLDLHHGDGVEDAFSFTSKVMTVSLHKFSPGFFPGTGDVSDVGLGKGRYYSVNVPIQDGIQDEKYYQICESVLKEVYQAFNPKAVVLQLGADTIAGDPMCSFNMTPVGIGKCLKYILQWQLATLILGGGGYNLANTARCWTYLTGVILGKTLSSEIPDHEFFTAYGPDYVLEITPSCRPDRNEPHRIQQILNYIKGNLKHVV

Mus musculus [7] = test: Toxicity in mouse assessed as mortality at 100 mg/kg, ip administered daily for 2 weeks; type: organism-based; set-up: dose 100 mg/kg, route intraperitoneal; conditions: in vivo, 336 h; how it was run: as §1
Mus musculus [8] = test: Toxicity against human HCT116 cells xenografted nude mouse assessed as body weight loss at 100 mg/kg, ip administered once daily for 18 days; type: organism-based, HCT-116; set-up: dose 100 mg/kg, route intraperitoneal; conditions: in vivo, 432 h
[9] = Intrinsic clearance in dog liver microsomes in presence of NADPH; type: ADME, Canis lupus familiaris, Microsome
How it was run: (§2)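 Metabolic stability measured in liver microsomes (rat, human, dog) in the presence of NADPH. Intrinsic clearance expressed as µL/min/mg protein.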

[10] = Intrinsic clearance in human liver microsomes in presence of NADPH; type: ADME, Microsome; how it was run: as §2
[11] = Intrinsic clearance in rat liver microsomes in presence of NADPH; type: ADME, Microsome; how it was run: as §2
[12] = Intrinsic clearance in human microsomes in presence of UDPGA; type: ADME, Microsome
How it was run: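 Glucuronidation measured in human microsomes in the presence of UDPGA. Intrinsic clearance expressed as µL/min/mg protein.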

Mus musculus [13] = test: Toxicity against human HCT116 cells xenografted nude mouse assessed as body weight loss at 150 mg/kg, ip administered once daily for 18 days; type: organism-based, HCT-116; set-up: dose 150 mg/kg, route intraperitoneal; conditions: in vivo, 432 h

Histone deacetylase 1, sequence (Q13547 whole entry): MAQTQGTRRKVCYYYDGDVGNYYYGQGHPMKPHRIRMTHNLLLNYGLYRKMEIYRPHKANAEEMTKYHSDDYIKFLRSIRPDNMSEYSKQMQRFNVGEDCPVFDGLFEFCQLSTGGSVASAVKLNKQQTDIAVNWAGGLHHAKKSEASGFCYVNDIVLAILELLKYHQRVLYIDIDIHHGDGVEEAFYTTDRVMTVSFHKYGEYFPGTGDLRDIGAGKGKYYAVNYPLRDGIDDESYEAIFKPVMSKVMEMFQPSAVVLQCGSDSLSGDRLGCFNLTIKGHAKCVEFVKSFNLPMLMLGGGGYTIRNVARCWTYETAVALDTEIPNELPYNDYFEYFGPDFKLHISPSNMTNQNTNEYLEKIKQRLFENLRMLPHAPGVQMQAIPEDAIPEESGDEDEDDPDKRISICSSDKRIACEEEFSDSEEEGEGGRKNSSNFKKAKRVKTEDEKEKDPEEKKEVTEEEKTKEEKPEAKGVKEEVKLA

Compound	IC50 (HeLa) [nM]	IC50 (Histone deacetylase 1) [nM]	other results
COc1ccc2[nH]c(C)c(CC(=O)N[C@@H](CCCCCC(=O)NS(C)(=O)=O)c3ncc(-c4ccc5ccccc5c4)[nH]3)c2c1	8000	47	–
CCNC(=O)CCCCC[C@H](NC(=O)Cc1c(C)[nH]c2ccc(OC)cc12)c1ncc(-c2ccc3ccccc3c2)[nH]1	2700	66	–
COc1ccc2[nH]c(C)c(CC(=O)N[C@@H](CCCCCC(N)=O)c3ncc(-c4ccc5ccccc5c4)[nH]3)c2c1	440	–	IC50 (Histone deacetylase 3): 250 nM; Activity (Mus musculus [1]): < 5%; IC50 (HCT-116 [2]): 860 nM; inhibition in vivo at 100 mg/kg (HCT-116 [3]): 29%; MTD at 336 h [4]: 100 mg/kg; Activity (Mus musculus [5]): Active; IC50 (Histone deacetylase 2): 160 nM; IC50 [6]: 120 nM; IC50 (A549): 3560 nM; IC50 (Histone deacetylase 4): > 10000 nM; IC50 (Histone deacetylase 8): > 5000 nM; Activity (Mus musculus [7]): Non-toxic; Activity (Mus musculus [8]): < 5%
CCC(=O)CCCCC[C@@H]1NC(=O)[C@H]2CCCCN2C(=O)[C@H]([C@@H](C)CC)NC(=O)[C@H](Cc2cn(OC)c3ccccc23)NC1=O [APICIDIN]	290	–	–
CN(C)S(=O)(=O)N[C@@H](CCCCCC(=O)O)c1ncc(-c2ccc3ccccc3c2)[nH]1	26400	220	–
COc1ccc2[nH]c(C)c(CC(=O)N[C@@H](CCCCCC(=O)NCc3ccccc3)c3ncc(-c4ccc5ccccc5c4)[nH]3)c2c1	6800	1000	–
CNC(=O)CCCCC[C@H](NC(=O)Cc1c(C)[nH]c2ccc(OC)cc12)c1ncc(-c2ccc3ccccc3c2)[nH]1	1700	120	–
CONC(=O)CCCCC[C@H](NC(=O)Cc1c(C)[nH]c2ccc(OC)cc12)c1ncc(-c2ccc3ccccc3c2)[nH]1	660	34	–
COc1ccc2[nH]c(C)c(CC(=O)N[C@@H](CCCCCC(=O)NC(C)C)c3ncc(-c4ccc5ccccc5c4)[nH]3)c2c1	12000	480	–
O=C(O)CCCCC[C@H](NS(=O)(=O)c1ccccc1[N+](=O)[O-])c1ncc(-c2ccc3ccccc3c2)[nH]1	6860	19	–
COc1ccc2[nH]c(C)c(CC(=O)N[C@@H](CCCCCC(=O)Nc3ccccc3N)c3ncc(-c4ccc5ccccc5c4)[nH]3)c2c1	1340	110	–
COc1ccc2[nH]c(C)c(CC(=O)N[C@@H](CCCCCC(=O)Nc3ccccc3)c3ncc(-c4ccc5ccccc5c4)[nH]3)c2c1	5900	200	–
COc1ccc2[nH]c(C)c(CC(=O)N[C@@H](CCCCCC(=O)O)c3ncc(-c4ccc5ccccc5c4)[nH]3)c2c1	390	28	microsomal CLint [9]: 3 µL/min/mg; microsomal CLint [10]: 9 µL/min/mg; microsomal CLint [11]: 177 µL/min/mg; microsomal CLint [12]: 24 µL/min/mg
COc1ccc2[nH]c(C)c(CC(=O)N[C@@H](CCCCCC(C)=O)c3ncc(-c4ccccc4)[nH]3)c2c1	–	27	–
O=C(CCCCCCC(=O)Nc1ccccc1)NO [VORINOSTAT]	–	–	Activity (Mus musculus [13]): < 5%
COc1ccc2[nH]c(C)c(CC(=O)N[C@@H](CCCCCC(=O)NS(=O)(=O)C(F)(F)F)c3ncc(-c4ccc5ccccc5c4)[nH]3)c2c1	33500	94	–
COc1ccc2[nH]c(C)c(CC(=O)N[C@@H](CCCCCC(=O)Nc3nncs3)c3ncc(-c4ccc5ccccc5c4)[nH]3)c2c1	4700	350	–
COc1ccc2[nH]c(C)c(CC(=O)N[C@@H](CCCCCC(=O)NO)c3ncc(-c4ccc5ccccc5c4)[nH]3)c2c1	180	3	–
CCC(=O)CCCCC[C@H](NC(=O)Cc1c(C)[nH]c2ccc(OC)cc12)c1ncc(-c2ccc3ccccc3c2)[nH]1	200	27	–
CN1CC[C@@H](C(=O)N[C@@H](CCCCCC(=O)O)c2ncc(-c3ccc4ccccc4c3)[nH]2)C1	> 25000	73	–
COc1ccc2[nH]c(C)c(CC(=O)N[C@@H](CCCCCC(=O)N(C)C)c3ncc(-c4ccc5ccccc5c4)[nH]3)c2c1	3800	170	–
CN1CCC(C(=O)N[C@@H](CCCCCC(=O)O)c2ncc(-c3ccc4ccccc4c3)[nH]2)CC1	35000	35	–
CN1CC[C@H](C(=O)N[C@@H](CCCCCC(=O)O)c2ncc(-c3ccc4ccccc4c3)[nH]2)C1	> 25000	40	–
O=C(O)CCCCC[C@H](NC(=O)c1cncs1)c1ncc(-c2ccc3ccccc3c2)[nH]1	5800	23	–

From ChEMBL document CHEMBL1136904, “Histone deacetylase inhibitors with a primary amide zinc binding group display antitumor activity in xenograft model” (Bioorg Med Chem Lett, 2009)
